Legend:
Adenosine receptor A2a [1] = target: T1, Adenosine receptor A2a (Homo sapiens, UniProt P29274); assay: Agonist activity at human adenosine receptor A2A expressed in HEK293 cells assessed as cAMP accumulation incubated for 30 mins by Eu-cAMP tracer-based Envision plate reader analysis; type: functional, cell-based
Outline: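 Intact HEK-293 cells stably expressing human A2A receptor, detached with Versene, resuspended at 300 cells/well in HBSS/HEPES/BSA buffer pH 7.4 with rolipram. Compounds given as 11-point three-fold DMSO dilution series.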

Adenosine receptor A1 [2] = target: T2, Adenosine receptor A1 (Homo sapiens, UniProt P30542); assay: Displacement of [3H]DPCPX from human cloned adenosine receptor A1 expressed in CHO-K1 cell membranes incubated for 60 mins by microbeta counting method
T2 sequence (P30542 whole entry): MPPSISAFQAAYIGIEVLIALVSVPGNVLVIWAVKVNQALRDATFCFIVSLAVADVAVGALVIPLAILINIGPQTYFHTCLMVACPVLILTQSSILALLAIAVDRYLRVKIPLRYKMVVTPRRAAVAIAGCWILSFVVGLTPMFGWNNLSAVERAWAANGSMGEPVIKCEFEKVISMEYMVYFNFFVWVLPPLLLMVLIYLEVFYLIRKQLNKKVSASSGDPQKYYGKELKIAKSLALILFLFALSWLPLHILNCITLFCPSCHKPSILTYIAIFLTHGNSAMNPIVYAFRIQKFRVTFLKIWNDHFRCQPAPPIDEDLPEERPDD
Outline: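 Radioligand [3H]DPCPX at 5 nM. Compounds tested as 10-point three-fold dilution series. Incubation 60 min at 27°C. Read-out by GF/B filtration and scintillation counting. Ki obtained from IC50 by Cheng–Prusoff (Kd 2.28 nM). Mean ± SEM of duplicates.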

Adenosine receptor A2a [3] = target: T1, Adenosine receptor A2a; assay: Displacement of [3H]CGS21680 from human cloned adenosine receptor A2A expressed in HEK-293 cell membrane incubated for 60 mins by microbeta counting method; type: cell membranes
Outline: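 Compounds tested as 10-point three-fold dilution series. Incubation 60 min at 27°C. Bound ligand separated by GF/B filtration, scintillation counted. Mean ± SEM of duplicates.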

Homo sapiens = organism: Homo sapiens; assay: Selectivity index, ratio of Ki for human cloned adenosine receptor A1 expressed in CHO-K1 cell membrane to Ki for human cloned adenosine receptor A2A expressed in HEK293 cell membrane incubated for 60 mins by microbeta counting method; type: cell-based
Outline: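 Ratio Ki(A1)/Ki(A2A). […] Both assays incubated 60 min at 27°C and read by filtration scintillation counting. Ki values from Cheng–Prusoff conversion.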

[4] = target: T3, Adenosine receptor A1 (Homo sapiens) (UniProt P30542); assay: Displacement of [3H]DPCPX from human cloned adenosine receptor A1 expressed in CHO-K1 cell membranes at 1 uM incubated for 60 mins by microbeta counting method relative to control
T3 sequence (whole entry): T2 sequence (P30542 whole entry)
Outline: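 Human A1 CHO-K1 membranes in Tris-HCl pH 7.4/MgCl2/EDTA buffer with adenosine deaminase. Radioligand [3H]DPCPX at 5 nM. Single compound concentration of 1 μM. Incubation 60 min at 27°C. Filtration then scintillation counting. Result is percent displacement of specific binding.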

Adenosine receptor A1 [5] = target: T2, Adenosine receptor A1; assay: Displacement of [3H]CPX from human adenosine receptor A1 expressed in CHO-K1 cell membranes incubated for 2 hrs by radioligand competitive binding analysis
Adenosine receptor A2a [6] = target: T1, Adenosine receptor A2a; assay: Displacement of [3H]CGS21680 from human cloned adenosine receptor A2A expressed in HEK-293 cell membrane at 1 uM incubated for 60 mins by microbeta counting method relative to control; type: cell membranes
Outline: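 Human A2A HEK-293 membranes in Tris-HCl pH 7.4/MgCl2/EDTA buffer with adenosine deaminase. […] Single compound concentration of 1 μM. Incubation 60 min at 27°C. Filtration then scintillation counting. Result is percent displacement of specific binding.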

T1 sequence (P29274 whole entry): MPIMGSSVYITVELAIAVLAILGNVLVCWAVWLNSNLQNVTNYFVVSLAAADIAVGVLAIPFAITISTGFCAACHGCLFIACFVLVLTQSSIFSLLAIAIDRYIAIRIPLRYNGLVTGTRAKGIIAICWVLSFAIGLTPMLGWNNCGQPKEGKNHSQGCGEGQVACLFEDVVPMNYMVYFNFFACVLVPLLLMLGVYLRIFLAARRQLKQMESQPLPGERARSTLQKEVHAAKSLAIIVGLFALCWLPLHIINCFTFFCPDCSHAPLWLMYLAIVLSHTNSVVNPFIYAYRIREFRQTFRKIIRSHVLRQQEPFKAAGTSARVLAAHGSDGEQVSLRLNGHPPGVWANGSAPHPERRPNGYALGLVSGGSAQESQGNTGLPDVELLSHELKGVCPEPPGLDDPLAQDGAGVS

SMILES: Nc1nc(N/N=C/c2ccc[nH]2)nc2c1ncn2[C@@H]1O[C@H](CO)[C@@H](O)[C@H]1O
- EC50 (Adenosine receptor A2a [1]): 8.52 nM
- Ki (Adenosine receptor A1 [2]): 8 nM
- Ki (Adenosine receptor A2a [3]): 8.3 nM
- Ratio Ki (Homo sapiens): 0.96

SMILES: Nc1nc(N/N=C/c2ccc(Cl)c(C(F)(F)F)c2)nc2c1ncn2[C@@H]1O[C@H](CO)[C@@H](O)[C@H]1O
- Ki (Adenosine receptor A1 [2]): > 10000 nM
- Ratio Ki (Homo sapiens): > 1000
- inhibition [4]: 11%

SMILES: Nc1nc(N/N=C/c2ccc(-n3ccnc3)cc2)nc2c1ncn2[C@@H]1O[C@H](CO)[C@@H](O)[C@H]1O
- Ki (Adenosine receptor A1 [2]): > 10000 nM
- Ratio Ki (Homo sapiens): > 1000
- inhibition [4]: 0%

SMILES: COc1ccc(/C=N/Nc2nc(N)c3ncn([C@@H]4O[C@H](CO)[C@@H](O)[C@H]4O)c3n2)cn1
- Ki (Adenosine receptor A1 [2]): 2.6 nM
- Ki (Adenosine receptor A2a [3]): 1450 nM
- Ratio Ki (Homo sapiens): 0.0018

SMILES: Nc1nc(N/N=C/c2ccc(C(F)(F)F)cc2C(F)(F)F)nc2c1ncn2[C@@H]1O[C@H](CO)[C@@H](O)[C@H]1O
- Ki (Adenosine receptor A1 [2]): > 10000 nM
- Ki (Adenosine receptor A2a [3]): 6280 nM
- Ratio Ki (Homo sapiens): > 1000
- inhibition [4]: 0%

SMILES: CCCOc1ccc(/C=N/Nc2nc(N)c3ncn([C@@H]4O[C@H](CO)[C@@H](O)[C@H]4O)c3n2)cc1
- Ki (Adenosine receptor A1 [2]): > 10000 nM
- Ki (Adenosine receptor A2a [3]): 224 nM
- Ratio Ki (Homo sapiens): 66
- inhibition [4]: 7%

SMILES: CCCCC/C=C/C=C/C=N/Nc1nc(N)c2ncn([C@@H]3O[C@H](CO)[C@@H](O)[C@H]3O)c2n1
- EC50 (Adenosine receptor A2a [1]): 10.2 nM
- Ki (Adenosine receptor A1 [2]): 2 nM
- Ki (Adenosine receptor A2a [3]): 17.5 nM
- Ratio Ki (Homo sapiens): 0.11

SMILES: Nc1nc(N/N=C/c2cccnc2Cl)nc2c1ncn2[C@@H]1O[C@H](CO)[C@@H](O)[C@H]1O
- EC50 (Adenosine receptor A2a [1]): 4.6 nM
- Ki (Adenosine receptor A1 [2]): 4.6 nM
- Ki (Adenosine receptor A2a [3]): 8.7 nM
- Ratio Ki (Homo sapiens): 0.53

SMILES: Nc1nc(N/N=C/c2ccc3ncccc3c2)nc2c1ncn2[C@@H]1O[C@H](CO)[C@@H](O)[C@H]1O
- EC50 (Adenosine receptor A2a [1]): 5.52 nM
- Ki (Adenosine receptor A1 [2]): 9.8 nM
- Ki (Adenosine receptor A2a [3]): 6.5 nM
- Ratio Ki (Homo sapiens): 1.5

SMILES: CCOc1cc(/C=N/Nc2nc(N)c3ncn([C@@H]4O[C@H](CO)[C@@H](O)[C@H]4O)c3n2)ccc1O
- Ki (Adenosine receptor A1 [2]): 6940 nM
- Ratio Ki (Homo sapiens): 5

SMILES: Nc1nc(N/N=C/c2ccc(OCc3ccccc3)c(OCc3ccccc3)c2)nc2c1ncn2[C@@H]1O[C@H](CO)[C@@H](O)[C@H]1O
- Ki (Adenosine receptor A1 [2]): > 10000 nM
- Ratio Ki (Homo sapiens): > 1000
- inhibition [4]: 0%

SMILES: Nc1nc(N/N=C/c2ccc(C(F)(F)F)cc2)nc2c1ncn2[C@@H]1O[C@H](CO)[C@@H](O)[C@H]1O
- Ki (Adenosine receptor A1 [2]): 37 nM
- Ratio Ki (Homo sapiens): 0.6

SMILES: Nc1nc(N/N=C/C2CCCC2)nc2c1ncn2[C@@H]1O[C@H](CO)[C@@H](O)[C@H]1O
- EC50 (Adenosine receptor A2a [1]): 4.34 nM
- Ki (Adenosine receptor A1 [2]): 5.6 nM
- Ki (Adenosine receptor A2a [3]): 4.1 nM
- Ratio Ki (Homo sapiens): 1.4

SMILES: CNC(=O)c1cnn(-c2nc(N)c3ncn([C@@H]4O[C@H](CO)[C@@H](O)[C@H]4O)c3n2)c1 [REGADENOSON ANHYDROUS]
- Ki (Adenosine receptor A1 [5]): > 16500 nM

SMILES: N#Cc1ccccc1/C=N/Nc1nc(N)c2ncn([C@@H]3O[C@H](CO)[C@@H](O)[C@H]3O)c2n1
- Ki (Adenosine receptor A1 [2]): 2.9 nM

SMILES: Nc1nc(N/N=C/c2ccc(-c3ccc(Br)cc3)o2)nc2c1ncn2[C@@H]1O[C@H](CO)[C@@H](O)[C@H]1O
- Ki (Adenosine receptor A1 [2]): 4.5 nM
- inhibition (Adenosine receptor A2a [6]): 27%
- Ki (Adenosine receptor A2a [3]): > 10000 nM
- Ratio Ki (Homo sapiens): < 0.001

SMILES: Nc1nc(N/N=C/c2ccc(-c3ccccn3)cc2)nc2c1ncn2[C@@H]1O[C@H](CO)[C@@H](O)[C@H]1O
- Ki (Adenosine receptor A1 [2]): 7540 nM
- Ratio Ki (Homo sapiens): 36

SMILES: Nc1nc(N/N=C/c2ccc(N3CCCC3)cc2)nc2c1ncn2[C@@H]1O[C@H](CO)[C@@H](O)[C@H]1O
- Ki (Adenosine receptor A1 [2]): 5.1 nM
- Ki (Adenosine receptor A2a [3]): 6620 nM
- Ratio Ki (Homo sapiens): 0.00077

SMILES: Nc1nc(N/N=C/c2ccc(Br)cn2)nc2c1ncn2[C@@H]1O[C@H](CO)[C@@H](O)[C@H]1O
- Ki (Adenosine receptor A1 [2]): 4.7 nM
- Ki (Adenosine receptor A2a [3]): 239 nM
- Ratio Ki (Homo sapiens): 0.02

SMILES: Nc1nc(N/N=C/c2ccc(OCc3ccc(F)cc3)cc2)nc2c1ncn2[C@@H]1O[C@H](CO)[C@@H](O)[C@H]1O
- EC50 (Adenosine receptor A2a [1]): 4.05 nM
- Ki (Adenosine receptor A1 [2]): 70 nM
- Ratio Ki (Homo sapiens): 12.5

SMILES: Nc1nc(N/N=C/c2cncs2)nc2c1ncn2[C@@H]1O[C@H](CO)[C@@H](O)[C@H]1O
- Ki (Adenosine receptor A1 [2]): 22 nM
- Ki (Adenosine receptor A2a [3]): 71 nM
- Ratio Ki (Homo sapiens): 0.31

SMILES: CC(/C=N/Nc1nc(N)c2ncn([C@@H]3O[C@H](CO)[C@@H](O)[C@H]3O)c2n1)Cc1ccc(C(C)C)cc1 (some centres not stated)
- EC50 (Adenosine receptor A2a [1]): 1.38 nM
- Ki (Adenosine receptor A1 [2]): 9500 nM
- Ki (Adenosine receptor A2a [3]): 6.3 nM
- Ratio Ki (Homo sapiens): 1430

SMILES: Nc1nc(N/N=C/c2ccc(-c3ccccc3)cc2)nc2c1ncn2[C@@H]1O[C@H](CO)[C@@H](O)[C@H]1O
- Ki (Adenosine receptor A1 [2]): 7860 nM

SMILES: N#Cc1ccc(/C=N/Nc2nc(N)c3ncn([C@@H]4O[C@H](CO)[C@@H](O)[C@H]4O)c3n2)cc1
- EC50 (Adenosine receptor A2a [1]): 15.3 nM
- Ki (Adenosine receptor A1 [2]): 4.1 nM
- Ki (Adenosine receptor A2a [3]): 8.5 nM
- Ratio Ki (Homo sapiens): 0.5

SMILES: Nc1nc(N/N=C/c2cccc(OCc3ccccc3)c2)nc2c1ncn2[C@@H]1O[C@H](CO)[C@@H](O)[C@H]1O
- Ki (Adenosine receptor A1 [2]): 13 nM
- Ratio Ki (Homo sapiens): 0.075

SMILES: CC(=O)Nc1ccc(/C=N/Nc2nc(N)c3ncn([C@@H]4O[C@H](CO)[C@@H](O)[C@H]4O)c3n2)cc1
- Ki (Adenosine receptor A1 [2]): > 10000 nM
- Ratio Ki (Homo sapiens): > 1000
- inhibition [4]: 0%

SMILES: CCN(CC)c1ccc(/C=N/Nc2nc(N)c3ncn([C@@H]4O[C@H](CO)[C@@H](O)[C@H]4O)c3n2)cc1
- EC50 (Adenosine receptor A2a [1]): 17.9 nM
- Ki (Adenosine receptor A1 [2]): > 10000 nM
- Ki (Adenosine receptor A2a [3]): 6.4 nM
- Ratio Ki (Homo sapiens): > 1000
- inhibition [4]: 0%

SMILES: CCCCc1nc(/C=N/Nc2nc(N)c3ncn([C@@H]4O[C@H](CO)[C@@H](O)[C@H]4O)c3n2)c(Cl)[nH]1
- EC50 (Adenosine receptor A2a [1]): 1.1 nM
- Ki (Adenosine receptor A1 [2]): 12 nM
- Ki (Adenosine receptor A2a [3]): 18 nM
- Ratio Ki (Homo sapiens): 0.67

SMILES: COc1cc(/C=N/Nc2nc(N)c3ncn([C@@H]4O[C@H](CO)[C@@H](O)[C@H]4O)c3n2)cc(OC)c1OC
- Ki (Adenosine receptor A1 [2]): > 10000 nM
- Ki (Adenosine receptor A2a [3]): 5490 nM
- Ratio Ki (Homo sapiens): > 1000
- inhibition [4]: 0%

SMILES: Nc1nc(N/N=C/c2ccc(N3CCOCC3)cc2)nc2c1ncn2[C@@H]1O[C@H](CO)[C@@H](O)[C@H]1O
- Ki (Adenosine receptor A1 [2]): 2.5 nM
- Ratio Ki (Homo sapiens): 0.003

SMILES: COc1cc(/C=N/Nc2nc(N)c3ncn([C@@H]4O[C@H](CO)[C@@H](O)[C@H]4O)c3n2)ccc1OCc1ccccc1
- Ki (Adenosine receptor A1 [2]): 9140 nM
- Ratio Ki (Homo sapiens): 91

SMILES: Nc1nc(N/N=C/c2ccc(N(c3ccccc3)c3ccccc3)cc2)nc2c1ncn2[C@@H]1O[C@H](CO)[C@@H](O)[C@H]1O
- Ki (Adenosine receptor A1 [2]): > 10000 nM
- Ratio Ki (Homo sapiens): > 1000
- inhibition [4]: 0%

SMILES: CSCC/C=N/Nc1nc(N)c2ncn([C@@H]3O[C@H](CO)[C@@H](O)[C@H]3O)c2n1
- Ki (Adenosine receptor A1 [2]): > 10000 nM
- inhibition (Adenosine receptor A2a [6]): 8%
- Ki (Adenosine receptor A2a [3]): > 10000 nM
- inhibition [4]: 0%
